Measurements as given in paper PMC7199890 (European journal of medicinal chemistry, 2019).

How the values were obtained:
Experiment in all cases: Radioligand binding
hA1AR = target: T1, hA1AR (Homo sapiens, UniProt P30542); conditions: read-out: hA1 % of inhibition
T1 sequence (P30542 1-326): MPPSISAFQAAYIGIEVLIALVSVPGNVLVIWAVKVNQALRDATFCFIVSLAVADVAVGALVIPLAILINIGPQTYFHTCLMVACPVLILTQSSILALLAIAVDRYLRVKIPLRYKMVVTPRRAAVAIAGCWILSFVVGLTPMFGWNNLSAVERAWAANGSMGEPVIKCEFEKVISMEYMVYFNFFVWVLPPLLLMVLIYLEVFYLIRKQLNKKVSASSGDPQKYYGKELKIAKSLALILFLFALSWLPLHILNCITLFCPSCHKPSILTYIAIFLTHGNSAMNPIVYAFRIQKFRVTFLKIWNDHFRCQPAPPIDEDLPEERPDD
Method in brief: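 Membranes came from CHO cells expressing recombinant hA1AR, labelled with [3H]R-PIA. ADA (3 units/mL) was present during membrane preparation, a 30 min 30 °C preincubation and radioligand incubation. Test compound was dissolved in DMSO and diluted in buffer, DMSO ≤2% final. Incubations ended by GF/B filtration and three buffer rinses. The read-out is % inhibition of specific binding at a single concentration.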

hA2AAR = hA2AAR (Homo sapiens, UniProt P29274); conditions: for hA1/hA2A: selectivity ratio of Ki values
hA3AR = target: T2, hA3AR (Homo sapiens, UniProt P0DMS8); conditions: for hA1/hA3 / hA2A/hA3: selectivity ratio of Ki values
T2 sequence (P0DMS8 1-318): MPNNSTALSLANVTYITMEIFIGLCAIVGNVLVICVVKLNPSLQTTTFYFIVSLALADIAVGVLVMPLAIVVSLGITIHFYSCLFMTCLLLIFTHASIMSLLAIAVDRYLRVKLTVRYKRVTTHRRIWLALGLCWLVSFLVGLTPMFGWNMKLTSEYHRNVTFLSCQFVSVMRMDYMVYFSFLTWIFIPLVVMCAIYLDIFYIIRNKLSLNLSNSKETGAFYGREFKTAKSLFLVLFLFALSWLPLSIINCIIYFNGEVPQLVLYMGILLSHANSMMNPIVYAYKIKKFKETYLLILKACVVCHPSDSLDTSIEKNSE
Method in brief: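 Displacement of [125I]AB-MECA binding on membranes from CHO cells expressing recombinant hA3AR. […] ADA (3 units/mL) was present during membrane preparation, a 30 min 30 °C preincubation and radioligand incubation. DMSO was ≤2% final. At least six competitor concentrations spanning 3 log units were used. Incubations ended by GF/B filtration and three rinses.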

Chain of hA2AAR (P29274 whole entry): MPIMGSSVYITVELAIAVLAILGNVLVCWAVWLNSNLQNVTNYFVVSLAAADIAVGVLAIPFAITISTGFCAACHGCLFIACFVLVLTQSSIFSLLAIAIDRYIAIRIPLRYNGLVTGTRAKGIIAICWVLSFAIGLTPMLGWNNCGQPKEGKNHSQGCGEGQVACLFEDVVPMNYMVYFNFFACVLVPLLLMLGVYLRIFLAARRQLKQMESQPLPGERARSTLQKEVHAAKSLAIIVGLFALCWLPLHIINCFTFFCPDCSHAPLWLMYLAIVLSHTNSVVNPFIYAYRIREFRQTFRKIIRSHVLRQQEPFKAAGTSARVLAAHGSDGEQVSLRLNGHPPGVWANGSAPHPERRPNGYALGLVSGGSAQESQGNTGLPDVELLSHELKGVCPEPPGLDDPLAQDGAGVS

SMILES | inhibition at 10 µM (hA1AR) | Ki (hA2AAR) | hA1/hA2A (hA2AAR) | Ki (hA3AR) | hA1/hA3 (hA3AR) | hA2A/hA3 (hA3AR)
Cn1cc2c(nc(NC(=O)Nc3ccc(CC(=O)NCCOCCOCCNC(=S)Nc4ccc(-c5c6ccc(=O)cc-6oc6cc(O)ccc56)c(C(=O)O)c4)cc3)n3nc(-c4ccco4)nc23)n1 [Compound 17, 5-(3-(2-(2-(2-(2-(4-(3-(2-(furan-2-yl)-8-methyl-8H-pyrazolo[4,3-e][1,2,4]triazolo[1,5-c]pyrimidin-5-yl)ureido)phenyl)acetamido)ethoxy)ethoxy)ethyl)thioureido)-2-(6-hydroxy-3-oxo-3H-xanthen-9-yl)benzoate] | 29% | 0.0957 µM | >94 | 0.137 µM | >73 | 0.69
Cn1cc2c(nc(NC(=O)Nc3ccc(CC(=O)NCCCOCCOCCOCCCNC(=S)Nc4ccc(-c5c6ccc(=O)cc-6oc6cc(O)ccc56)c(C(=O)O)c4)cc3)n3nc(-c4ccco4)nc23)n1 [Compound 18, 5-(3-(1-(4-(3-(2-(furan-2-yl)-8-methyl-8H-pyrazolo[4,3-e] [1,2,4]triazolo[1,5-c]pyrimidin-5-yl)ureido)phenyl)-2-oxo-7,10,13-trioxa-3-azahexadecan-16-yl)thioureido)-2-(6-hydroxy-3-oxo-3H-xanthen-9-yl)benzoate] | 32% | 0.0915 µM | >109 | 0.207 µM | >48 | 0.44
Cn1cc2c(nc(NC(=O)Nc3ccc(CC(=O)NCCCNC(=S)Nc4ccc(-c5c6ccc(=O)cc-6oc6cc(O)ccc56)c(C(=O)O)c4)cc3)n3nc(-c4ccco4)nc23)n1 [Compound 14, 5-(3-(3-(2-(4-(3-(2-(furan-2-yl)-8-methyl-8H-pyrazolo[4,3-e][1,2,4]triazolo[1,5-c]pyrimidin-5-yl)ureido)phenyl)acetamido)propyl)thioureido)-2-(6-hydroxy-3-oxo-3H-xanthen-9-yl)benzoate] | 27% | – | >96 | – | >96 | 1
